High-throughput results from PubChem.
M1 antagonist = antagonists of rat M1 muscarinic receptor. 64,000 tested, 3.4% active. CHO-M1 cells, Fluo-4 calcium, ACh EC80 antagonist mode; stronger effect = lower value. B-score at 10 µM;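 active = calcium fluorescence response, raw or row-and-column corrected B-score, differing from the plate sample mean either way at a set confidence level, mostly lower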
DAT uptake mod = human DAT dopamine uptake with cocaine, either direction. AID 449768. 110,000 tested, 1.3% active. B-score at 10 µM. LLC-PK1 hDAT cells, [14C]-dopamine uptake with cocaine IC80; actives deviate in either direction. Q01959;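 active = Z score or B-score, a plate-position-corrected score, falls beyond the plate's 99.7% confidence bounds, in either direction; inactive = both scores lie inside the 99.7% bounds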;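 also: scored against the spread of the other compound wells on the same plate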
M1 ag = M1 muscarinic receptor agonism | CHO-M1 cells, Fluo-4 calcium fluorescence, agonist mode; stronger effect = higher value | B-score at 10 µM | 64,000 tested, 3% active;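 active = fluorescence rise, raw or as B-score row- and column-corrected plate score, outside the 99.7% band of its plate's samples, either direction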
D1 mod = allosterically modulates the human D1 dopamine receptor; P21728; HEK293 D1, CRE-luciferase, dopamine EC30 potentiation; actives deviate in either direction; B-score at 10 µM; 58,000 tested, 5.9% active;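 active = luminescence count or its row- and column-corrected plate score outside the 99.7% band of the plate's sample wells, on either side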
HEK293 NFkB inh = lowers PMA/ionomycin-induced NF-kB signal in HEK293 cells; AID 465; inhibition, % at 3 µM; HEK-293 NF-kB luciferase reporter, luminescence; 62,000 tested, 0.21% active;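 active = inhibition above the mean of all tested compounds plus 3 SD, cut at about 40% in these data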;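 also: 0% = stimulated DMSO wells and 100% = 10 µM reference inhibitor 5653914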
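Material: HEK-293 cells with stable firefly luciferase reporter driven by four HIV NF-kB elements / Also added: PMA plus ionomycin mix as NF-kB-activating stimulus / Compound dosing: 3 µM once, 0.30% DMSO / Times: 1 h pretreatment, 16 h stimulation, 37 °C / Signal: luminescence / Evaluation: per-plate % inhibition versus controls / Benchmarks: DMSO and 10 µM reference inhibitor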
BAP1 inh = human BAP1 deubiquitinase inhibition; Q92560; recombinant BAP1, Ub-AMC hydrolysis fluorescence kinetic; stronger effect = lower value; calls only at 20 µM; 72,000 tested, 0.48% active;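 active = activity remaining at or below 50% of control, provided the compound also passes the data quality filters; inactive = the rest, including low values that fail the filters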;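 also: 100% = DMSO wells rate and 0% = substrate alone blank rate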
Target sequence (Q92560 whole entry, looked up): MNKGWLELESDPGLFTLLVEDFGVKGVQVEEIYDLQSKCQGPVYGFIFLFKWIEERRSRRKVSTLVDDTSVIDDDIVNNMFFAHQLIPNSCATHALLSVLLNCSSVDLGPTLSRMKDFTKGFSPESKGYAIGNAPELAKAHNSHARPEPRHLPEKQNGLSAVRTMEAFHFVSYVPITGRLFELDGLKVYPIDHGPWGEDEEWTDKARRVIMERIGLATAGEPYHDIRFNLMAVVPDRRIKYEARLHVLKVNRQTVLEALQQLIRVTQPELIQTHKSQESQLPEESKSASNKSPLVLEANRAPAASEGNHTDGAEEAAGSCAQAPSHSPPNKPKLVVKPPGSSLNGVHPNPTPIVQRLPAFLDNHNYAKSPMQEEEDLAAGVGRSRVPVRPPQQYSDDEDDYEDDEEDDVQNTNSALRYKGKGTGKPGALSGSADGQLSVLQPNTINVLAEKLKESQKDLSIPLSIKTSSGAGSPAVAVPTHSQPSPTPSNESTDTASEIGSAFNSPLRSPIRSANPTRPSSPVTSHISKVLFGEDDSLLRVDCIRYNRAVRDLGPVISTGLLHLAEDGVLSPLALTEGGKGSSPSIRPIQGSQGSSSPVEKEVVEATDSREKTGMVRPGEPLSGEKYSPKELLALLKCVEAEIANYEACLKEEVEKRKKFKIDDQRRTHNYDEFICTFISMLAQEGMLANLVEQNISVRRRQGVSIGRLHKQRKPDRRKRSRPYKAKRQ
M1 agonist conf = confirmation of rat M1 muscarinic receptor agonists; shares compounds with M1 ag; CHO-M1 cells, Fluo-4 calcium fluorescence, agonist mode; actives lie on both sides; fluorescence change (max-min) at 10 µM; 1,700 tested, 19% active; AID 1488;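 active = fluorescence change differs from the solvent-only DMSO control mean at a set confidence level in both duplicate runs; inconclusive = differs from solvent-only control mean in just one of two runs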;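 also: an EC20 dose of acetylcholine follows compound addition during the same imaging run; raw fluorescence intensity difference in instrument units with no normalization to controls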
M4 ag counter = rat M4 muscarinic agonism, M1 counter-screen; fluorescence change (max-min) at 10 µM; shares compounds with M1 ag; CHO M4/Gqi5 cells, Fluo-4 calcium fluorescence, agonist mode; actives lie on both sides; 1,700 tested, 9% active; AID 1741;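 active = fluorescence change differing from the plate's solvent-only control wells at 99.7% confidence in both duplicates, whether higher or lower; inconclusive = differs from solvent controls in only one of two duplicates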
* marks the source's active call; other numbers are inactive results; i = inactive; ? = inconclusive; . = no result shown. Sampled rows, rich in hits. Any-hit rate of the full collection: about 7.2%.

SMILES	M1 antagonist	DAT uptake mod	M1 ag	D1 mod	HEK293 NFkB inh	BAP1 inh	M1 agonist conf	M4 ag counter
CC1CCCCC1NS(=O)(=O)c1ccc(S(=O)(=O)NCc2ccncc2)cc1 (stereo not given)	-0.492	-0.0308	3.49*	-1.45	13.9	i	-10.6	-9.61
CCN(CC)c1ccc(NC(=O)CN2CCN(c3ccc(F)cc3)CC2)cc1	-0.0106	-1.31	-0.01	-0.0588	10.0	i	.	.
COc1ccc(C2=NOC(C(=O)N3CCN(c4ccccc4OC)CC3)C2)cc1 (stereo not given)	-1.4	-1.08	2.58*	-3.51*	-0.4	i	-14.9	?
COc1ccccc1N=c1oc2cc(O)ccc2cc1C(=O)NCC1CCCO1 (stereo not given)	0.0313	-0.672	2.13	-0.204	5.8	i	.	.
COc1cccc(-c2cc(C(=O)Nc3ccccc3C(F)(F)F)c3ccccc3n2)c1	.	.	.	.	.	i	.	.
COc1ccc(C2=CC(c3ccc(Cl)cc3)n3cnnc3N2)cc1OC (stereo not given)	-0.38	-0.121	6.84*	1.6	11.3	.	223*	190*
Cc1cc(C)cc(-n2nc3c(c2NC(=O)c2ccc(S(=O)(=O)N4CCCC4)cc2)CSC3)c1	.	.	.	.	.	i	.	.
CN1CCC2(CC1)C1CN(C)CC=C1C(C#N)=C(N)C2(C#N)C#N (stereo not given)	0.406	-0.00783	33.9*	.	.	i	215*	160*
CCOc1cc(S(=O)(=O)NC2CCCC2)ccc1Cl	-0.33	0.742	8.92*	0.668	12.7	i	4.7	-12.9
CCCNS(=O)(=O)c1ccc(CCC(=O)N2CCCCC2)cc1	1.07	-0.566	4.79*	-0.361	22.1	i	?	-49
O=C(Nc1ccccc1)c1ccccc1OCC(O)CN1C(=O)c2ccccc2S1(=O)=O (stereo not given)	-1.88	-0.166	6.11*	-1.68	3.4	i	-19.5	?
Cc1cccc2cc(C(c3nnnn3Cc3ccccc3)N3CCN(c4ccccc4)CC3)c(=O)[nH]c12 (stereo not given)	0.155	0.732	6.4*	-1.34	17.0	i	?	?
COc1ccc(-c2noc(CCC(=O)Nc3ccc4c(c3)OCCO4)n2)cc1	-1.98*	-0.206	3.73*	-0.734	13.8	i	19.7	-10.6
COC(=O)c1ccc(C(C(=O)NCc2ccccc2)N(Cc2ccco2)C(=O)c2cnccn2)cc1 (stereo not given)	-0.0277	0.693	0.809	-0.231	7.9	i	.	.
CCCNC(=O)C(=O)NCCC1=CCCCC1	.	0.134	.	.	.	.	.	.
Cc1oc2nc(SCC(=O)NCCCO)nc(N)c2c1C	.	-0.762	.	.	.	.	.	.
Cn1c(Cl)nc2c1c(=O)n(Cc1cccc(Br)c1)c(=O)n2C	0.498	0.665	0.0306	.	.	i	.	.
Cc1n[nH]c(C)c1CCc1nc2c3ccccc3nc(SCC(=O)Nc3ccccc3F)n2n1	.	0.0276	.	.	.	.	.	.
COc1ccc(-n2c(C)cc(C(=O)COC(=O)Cn3cnc4ccccc43)c2C)cc1	-3.36*	-0.685	5.49*	-1.94	17.9	i	?	-36.6
CCCCC(C)n1[nH]c(=O)cc1N (stereo not given)	.	-0.935	.	.	.	.	.	.
O=S(=O)(c1ccc(Br)c2nsnc12)N1CCC(Cc2ccccc2)CC1	.	.	.	.	.	i	.	.
CC(=O)c1cccc(NC(=O)Nc2ccc3c(c2)N(C)C(=O)CS3)c1	-0.995	0.858	3.18*	.	13.6	i	-8.02	?
CCN1C(=O)/C(=C/N2CCc3ccccc32)SC1=S	-1.37	-0.434	86.6*	-1.52	-12.1	i	528*	491*
CC(=O)c1ccc(NC(=O)N2CCN(c3cccc(Cl)c3)CC2)cc1	-2.8*	0.237	5.15*	-0.826	1.5	i	?	-27.8
O=C(C1CCN(Cc2cc(Cl)ccc2O)CC1)N1CCN(Cc2ccccc2)CC1	0.175	0.788	5.58*	-0.778	4.2	i	?	-41.5
SMILES	M1 antagonist	DAT uptake mod	M1 ag	D1 mod	HEK293 NFkB inh	BAP1 inh	M1 agonist conf	M4 ag counter
COc1cc(NC(=O)c2ccco2)c(OC)cc1NC(=O)c1cc(OC)c(OC)c(OC)c1	-0.0677	0.183	10.5*	-2.26	14.5	i	-31.6*	-62.8
COc1ccccc1-n1c(CNC(=O)c2ccc(S(=O)(=O)N(C)C)cc2)n[nH]c1=S	.	.	.	.	.	i	.	.
COc1ccc(C(=O)c2ccc(Cl)cc2Cl)cc1	.	-0.546	.	.	.	.	.	.
N#Cc1cc2c(nc1SCc1ccccc1)CCCCC2	.	-0.0325	.	.	.	.	.	.
COc1ccc(C2CC(C(F)(F)F)n3nc(C(=O)N4CCC(C)CC4)c(Cl)c3N2)cc1OC (stereo not given)	.	.	.	.	.	i	.	.
CCSCCOC(=O)C1=C(C)NC2=C(C(=O)CC(C)(C)C2)C1c1ccc(C)s1 (stereo not given)	.	.	.	.	.	i	.	.
CC(C)OC(=O)c1c2nc3ccccc3nc2n2c1[nH]c(=O)c1ccccc12	0.398	-0.562	7.94*	0.107	.	i	73.5*	113
O=S(=O)(Nc1cccnc1)c1ccc(C2CCCCC2)cc1	-3.1*	-1.31	7.1*	-0.197	22.1	i	12.4	-15.4
COc1ccc(-n2c(C)nc3c(cnn3-c3ccc(Cl)cc3)c2=O)cc1	-0.695	-0.155	4.14*	-0.562	20.0	i	-9.64	-53.2
c1csc(CCNc2ncnc3sc4c(c23)CCC4)c1	-1.34*	-1.02	3.92*	.	15.5	i	3.06	-21.1
CCCc1cc(=O)[nH]c(SCC(=O)c2cc(C)n(C)c2C)n1	.	0.319	.	.	.	.	.	.
O=C(C1CC1)N1CCc2cc(Br)cc(S(=O)(=O)N3CCOCC3)c21	0.0762	-0.239	3.01*	0.565	4.6	i	-4.84	-19.6
CCOC(=O)Cn1c(=O)oc2cc(S(=O)(=O)NCCc3ccc(C)cc3)ccc21	-0.699	-0.629	-0.985	.	.	.	.	.
COC(=O)Cc1[nH]nc2c1C(c1cccc(OC)c1OC)C(C#N)=C(N)O2 (stereo not given)	-0.0174	-0.857	-0.107	0.00703	20.3	i	.	.
O=C(C1CCN(S(=O)(=O)c2cccc3cccnc23)CC1)N1CCN(c2ccc(Cl)cc2)CC1	-2.16	1.93	3.37*	-1.69	17.1	i	-19.5	-8.36
N#Cc1ccc(COc2ccc(CCO)cc2-n2nc3ccccc3n2)cc1	-0.62	2.26	5.48*	1.3	-4.4	i	7.04	-15
O=C(C1CCN(S(=O)(=O)c2cccc3nsnc23)CC1)N1CC=C(c2ccccc2)CC1	-1.32	0.197	7.48*	0.293	-8.9	i	-9.85	-32.1
COc1ccc(CC(C(=O)Nc2cc(C)ccc2C)/C(N)=N/O)cc1 (stereo not given)	-0.401	-0.681	2.43*	0.0304	2.0	i	?	-49.4
O=C(CSc1nc2ccc(Cl)cc2[nH]1)NCc1ccco1	-0.366	-0.697	3.07*	0.733	21.1	i	-24.9*	-74*
